Assay results: ChEMBL document CHEMBL4130355, “Development of a series of novel 4-anlinoquinazoline derivatives possessing quinazoline skeleton: Design, synthesis, EGFR kinase inhibitory efficacy, and evaluation of anticancer activities in vitro” (Eur J Med Chem, 2017)
Active and inactive are the calls of the source. The rule behind the calls is not given here.

Tests used:
[1] = system: HepG2; assay: Antiproliferative activity against human HepG2 cells at 50 uM after 72 hrs by MTT assay realtive to control; type: functional
Procedure, shortened: (§1)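 MTT assay in triplicate wells. Cells (2 × 10^3/well) were attached 24 h, then treated at 0.1, 1, 10, 50 or 100 µM for 24, 48 or 72 h. MTT added for 4 h, SDS solubilisation, absorbance at 570/650 nm. Inhibition = 1 − (OD treated − blank)/(OD control − blank). Reported as mean ± SD of three independent experiments.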

[2] = system: HepG2; assay: Cell cycle arrest in human HepG2 assessed as accumulation at G0/G1 phase at 2.5 uM after 48 hrs by propidium iodide-staining based flow cytometry (reference value: 69.40%); type: functional
Procedure, shortened: (§2)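 HepG2 cells at 5.0 × 10^5/well were grown 24 h, then treated at 0, 2.5, 5.0 or 10.0 µM for 48 h alongside medium-only wells. Cells fixed in 70% ice-cold ethanol for ≥24 h, treated with RNase A at 37 °C for 30 min, then stained with propidium iodide for 30 min at 4 °C in the dark. DNA content read by flow cytometry. Average of at least three experiments.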

[3] = system: HepG2; assay: Antiproliferative activity against human HepG2 cells at 1 uM after 24 hrs by MTT assay realtive to control; type: functional; procedure, shortened: as §1
[4] = system: A549; assay: Antiproliferative activity against human A549 cells at 100 uM after 24 hrs by MTT assay relative to control; type: functional; procedure, shortened: as §1
[5] = system: HepG2; assay: Cell cycle arrest in human HepG2 assessed as accumulation at S phase at 10 uM after 48 hrs by propidium iodide-staining based flow cytometry (reference value: 21.46%); type: functional; procedure, shortened: as §2
[6] = system: HepG2; assay: Induction of apoptosis in human HepG2 cells assessed as caspase-3 activity at 20 uM after 48 hrs by colorimetric assay relative to control; type: functional
Procedure, shortened: (§3)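 After 48 h treatment, HepG2 were rinsed in ice-cold PBS and lysed 1–1.5 h on ice in buffer with 1% DTT. Lysate was spun at 10,000×g for 1 min at 4 °C; supernatant protein was measured by Bradford. Supernatant was mixed with 2× reaction buffer (1% DTT) plus caspase-3 chromogenic peptide substrate, held 4 h at 37 °C, and read at 405 nm.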

[7] = system: HepG2; assay: Cytotoxicity against human HepG2 cells at 5 uM after 48 hrs by LDH release assay (reference value: 100%); type: functional
Procedure, shortened: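 HepG2 seeded at 1.0 × 10^5 cells/well, grown 24 h at 37 °C in 5% CO2, then dosed for 48 h. LDH in supernatant read on plate reader per kit. Maximal release (100% cytotoxicity) came from lysis with 2% (V/V) lysate for 1 h at 37 °C; medium-only cells served as natural release. Triplicate, three independent runs.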

[8] = system: HepG2; assay: Induction of mitochondrial membrane potential loss in human HepG2 cells assessed as mitochondrial membrane potential levels at 20 uM after 48 hrs by rhodamine-123 dye based FACS analysis (reference value: 90.4%); type: functional
[9] = system: HepG2; assay: Antiproliferative activity against human HepG2 cells at 50 uM after 48 hrs by MTT assay realtive to control; type: functional; procedure, shortened: as §1
[10] = system: HepG2; assay: Induction of apoptosis in human HepG2 cells assessed as convoluted nuclei formation at 2.5 to 20 uM after 48 hrs by Hoechst 33342/propidium iodide double staining based laser scanning confocal microscopy; type: functional, cell-based
Procedure, shortened: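 HepG2 plated at 5.0 × 10^4 cells/well in DMEM with 10% FBS, 24 h at 37 °C, then treated 48 h (2.5–20 µM). After two ice-cold PBS washes, cells were stained with Hoechst 33342/PI mixed 1:1 for 30 min at 37 °C in the dark, washed three times, and imaged by laser scanning confocal microscopy at 200×.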

[11] = system: HepG2; assay: Antiproliferative activity against human HepG2 cells at 1 uM after 72 hrs by MTT assay realtive to control; type: functional; procedure, shortened: as §1
[12] = system: HepG2; assay: Induction of apoptosis in human HepG2 cells assessed as elevation in ROS levels after 48 hrs by DCFH-DA fluorescence-based spectrometry; type: functional, cell-based
Procedure, shortened: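 HepG2 seeded at 5.0 × 10^5 cells/mL, 24 h at 37 °C in 5% CO2, then treated 48 h. Harvested cells were washed twice in ice-cold PBS and loaded with 10 µM DCFH-DA for 30 min at 37 °C. They were then trypsinized, washed and resuspended in ice-cold HBSS, and DCF fluorescence was read on a fluorescence spectrometer.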

[13] = system: HepG2; assay: Antiproliferative activity against human HepG2 cells at 10 uM after 24 hrs by MTT assay realtive to control; type: functional; procedure, shortened: as §1
[14] = system: A549; assay: Antiproliferative activity against human A549 cells at 100 uM after 72 hrs by MTT assay relative to control; type: functional; procedure, shortened: as §1
[15] = system: A549; assay: Antiproliferative activity against human A549 cells at 0.1 uM after 24 hrs by MTT assay relative to control; type: functional; procedure, shortened: as §1
[16] = system: HepG2; assay: Antiproliferative activity against human HepG2 cells at 10 uM after 72 hrs by MTT assay realtive to control; type: functional; procedure, shortened: as §1
[17] = Antiproliferative activity against human CCC-HPF1 cells after 72 hrs by MTT assay; type: ADME, cell-based; conditions: CCC-HPF-1, 72 h
[18] = system: A549; assay: Antiproliferative activity against human A549 cells at 1 uM after 48 hrs by MTT assay relative to control; type: functional; procedure, shortened: as §1
[19] = system: DU-145; assay: Antiproliferative activity against human DU145 cells after 72 hrs by MTT assay; type: functional, cell-based; conditions: DU-145, 72 h
[20] = system: HepG2; assay: Induction of apoptosis in human HepG2 cells assessed as caspase-3 activity at 5 uM after 48 hrs by colorimetric assay relative to control; type: functional; procedure, shortened: as §3
[21] = system: A549; assay: Antiproliferative activity against human A549 cells at 10 uM after 24 hrs by MTT assay relative to control; type: functional; procedure, shortened: as §1
[22] = target: T1, Epidermal growth factor receptor (Homo sapiens, UniProt P00533); conditions: HEK293, at 10 pM
T1 sequence (P00533 whole entry): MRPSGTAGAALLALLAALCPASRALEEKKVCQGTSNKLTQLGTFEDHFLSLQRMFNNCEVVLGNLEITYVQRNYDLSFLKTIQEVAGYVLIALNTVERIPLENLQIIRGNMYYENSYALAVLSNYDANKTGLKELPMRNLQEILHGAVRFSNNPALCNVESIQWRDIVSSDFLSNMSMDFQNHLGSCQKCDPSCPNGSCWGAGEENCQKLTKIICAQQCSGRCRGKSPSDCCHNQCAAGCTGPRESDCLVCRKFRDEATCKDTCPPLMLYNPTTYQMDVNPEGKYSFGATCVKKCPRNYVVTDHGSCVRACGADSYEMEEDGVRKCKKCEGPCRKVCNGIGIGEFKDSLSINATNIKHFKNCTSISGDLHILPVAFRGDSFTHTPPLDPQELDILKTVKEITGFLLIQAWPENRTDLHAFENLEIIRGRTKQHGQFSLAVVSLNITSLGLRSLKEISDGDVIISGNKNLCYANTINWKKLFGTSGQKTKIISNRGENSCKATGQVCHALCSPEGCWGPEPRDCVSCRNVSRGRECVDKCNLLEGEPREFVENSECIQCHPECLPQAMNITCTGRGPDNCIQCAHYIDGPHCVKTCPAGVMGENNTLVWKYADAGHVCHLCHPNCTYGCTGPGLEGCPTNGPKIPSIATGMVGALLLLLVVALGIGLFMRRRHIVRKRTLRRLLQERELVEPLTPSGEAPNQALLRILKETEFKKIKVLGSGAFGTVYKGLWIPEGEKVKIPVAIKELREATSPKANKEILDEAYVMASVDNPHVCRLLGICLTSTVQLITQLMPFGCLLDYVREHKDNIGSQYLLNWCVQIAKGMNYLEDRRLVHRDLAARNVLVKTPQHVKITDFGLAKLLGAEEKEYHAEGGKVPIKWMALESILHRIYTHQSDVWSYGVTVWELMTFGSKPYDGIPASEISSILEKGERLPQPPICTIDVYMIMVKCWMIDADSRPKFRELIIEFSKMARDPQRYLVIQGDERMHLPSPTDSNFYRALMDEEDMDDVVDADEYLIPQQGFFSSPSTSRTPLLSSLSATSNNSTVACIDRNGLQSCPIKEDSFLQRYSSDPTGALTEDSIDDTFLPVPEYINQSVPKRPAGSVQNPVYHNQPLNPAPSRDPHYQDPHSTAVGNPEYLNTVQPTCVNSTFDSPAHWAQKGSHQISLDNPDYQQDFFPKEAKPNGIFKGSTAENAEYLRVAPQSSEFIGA

[23] = system: HepG2; assay: Cytotoxicity against human HepG2 cells at 2.5 uM after 48 hrs by LDH release assay (reference value: 100%); type: functional
Procedure, shortened: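 LDH release. HepG2 cells at 1.0 × 10^5/well were incubated 24 h at 37 °C, then treated at 2.5–40 µM for 48 h. Cells lysed with 2% lysate for 1 h gave the full-release (100%) reference; medium-only cells were the low control. LDH in the supernatant was measured per kit. Triplicates, three independent repeats.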

[24] = system: HepG2; assay: Antiproliferative activity against human HepG2 cells at 1 uM after 48 hrs by MTT assay realtive to control; type: functional; procedure, shortened: as §1
[25] = target: T1, Epidermal growth factor receptor; conditions: HEK293, at 10 µM
[26] = system: HepG2; assay: Antiproliferative activity against human HepG2 cells after 48 hrs by MTT assay; type: functional, cell-based; conditions: HepG2, 48 h
Procedure, shortened: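 MTT read-out. Cells seeded at 2 × 10^3/well, attached 24 h at 37 °C in 5% CO2, then exposed to 0.1–100 µM for 24, 48 or 72 h. MTT for 4 h, formazan dissolved in 10% SDS/NH4Cl for 10 h, absorbance at 570 nm corrected at 650 nm. % inhibition computed against untreated and blank wells. IC50 is the mean of at least three independent experiments.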

[27] = system: A549; assay: Antiproliferative activity against human A549 cells at 100 uM after 48 hrs by MTT assay relative to control; type: functional; procedure, shortened: as §1

COc1cc2c(Nc3ccc(C#N)cc3)ncnc2cc1OCCCN1CCC(c2ccccc2)CC1 gave an Activity [1] of 96.5%, an Activity [2] of 67.07% and an Activity [3] of 7.9%. It also gave an Activity [4] of 91.8%, an Activity [5] of 29.72% and an Activity [6] of 196%. For the same compound, the Activity [7] was 50.11%, the Activity [8] was 55.9% and the Activity [9] was 108%. For the same compound, the Activity [10] was “Active”, the Activity [11] was 13.7% and the Activity [12] was “Dose-dependent effect”. The Activity [13] was 63.5%, the Activity [14] was 95.5% and the Activity [15] was 0.8%. For the same compound, the Activity [16] was 63.6%, the IC50 [17] was 28 µM and the Activity [18] was 2.9%. The IC50 [19] was 6.79 µM, the Activity [20] was 145% and the Activity [21] was 24.7%. It also gave an inhibition [22] of 17.9%, an Activity [23] of 39.65% and an Activity [24] of 8.6%. For the same compound, the inhibition [25] was 99.1%, the IC50 [26] was 9.56 µM and the Activity [27] was 91.4%.
